Shown are actives, neighbours in structure and some others; about 2.5% of the full set was active somewhere.
NPY-Y2 antag: NPY-Y2 (human) receptor antagonism; NPY-Y2 expressing cells, antagonist mode; inhibition, % at 2.7 µM; P49146; 0.99% of 140,000 active;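 note: 0% = vehicle with agonist challenge and 100% = reference antagonist with challenge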
Target sequence (P49146 whole entry, looked up): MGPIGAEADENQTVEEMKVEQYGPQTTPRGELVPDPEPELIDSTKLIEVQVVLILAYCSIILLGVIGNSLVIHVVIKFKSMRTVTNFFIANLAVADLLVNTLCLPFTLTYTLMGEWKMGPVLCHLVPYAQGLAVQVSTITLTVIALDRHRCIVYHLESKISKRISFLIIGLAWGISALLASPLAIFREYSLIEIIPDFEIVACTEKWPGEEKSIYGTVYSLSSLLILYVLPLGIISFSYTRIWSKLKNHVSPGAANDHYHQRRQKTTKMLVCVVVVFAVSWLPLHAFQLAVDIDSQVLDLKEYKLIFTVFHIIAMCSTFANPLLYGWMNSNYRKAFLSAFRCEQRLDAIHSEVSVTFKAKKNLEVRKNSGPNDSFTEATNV
NPY-Y1 PAM-ag: potentiates or activates human NPY-Y1 receptor; P25929; AID 1304; NPY-Y1 expressing cells, potentiator/agonist activation; 0.37% of 220,000 active; activation, % at 3.6 µM; in the data active = activation above about 33%, passing the limit was not always enough;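 note: cells stimulated with NPY at EC10 then isoproterenol at EC100; 0% = low agonist plus stimulus and 100% = saturating agonist plus stimulus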
Target sequence (P25929 whole entry, looked up): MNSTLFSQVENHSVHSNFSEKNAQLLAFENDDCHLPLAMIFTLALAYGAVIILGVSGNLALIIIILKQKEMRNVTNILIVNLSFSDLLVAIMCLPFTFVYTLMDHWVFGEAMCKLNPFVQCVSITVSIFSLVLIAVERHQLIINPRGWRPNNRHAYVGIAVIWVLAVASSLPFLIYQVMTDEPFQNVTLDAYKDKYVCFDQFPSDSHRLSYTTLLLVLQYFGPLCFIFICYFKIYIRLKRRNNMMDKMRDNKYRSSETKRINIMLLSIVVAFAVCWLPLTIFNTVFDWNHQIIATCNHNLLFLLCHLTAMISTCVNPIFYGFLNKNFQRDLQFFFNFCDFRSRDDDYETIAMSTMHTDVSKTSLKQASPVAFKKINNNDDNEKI
Insulin prom inh: TRM-6 insulin promoter activity inhibition. 0.9% of 130,000 active. inhibition, % at 2 µM. TRM-6 cells, insulin promoter-eGFP reporter, imaging; reporter expression induced with tamoxifen. AID 1273;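 active = inhibition above the mean plus 3 SD, with well images judged a real hit on visual review, cut at about 60% in these data, passing the limit was not always enough; inconclusive = inhibition over the cutoff but images rejected on review; inactive = inhibition not above the cutoff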
Insulin prom up: MIN6 insulin promoter up-regulation. MIN6 insulin promoter-GFP reporter, high-content imaging; active compounds read high. z-score at 5 µM. 0.3% of 190,000 active;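 active = z-score above 3 at 5 µM with at least 500 cells counted in the well; inconclusive = wells under 500 cells, flagged as cytotoxic or low count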
NPY2 pot ag: potentiates or activates human NPY-Y2 receptor; P49146; cells expressing NPY-Y2, potentiator/agonist read-out; activation, % at 3.6 µM; 0.45% of 220,000 active; AID 1359; in the data active = activation above about 27%;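 note: cells stimulated with NPY near EC25 plus isoproterenol at EC100; 0% = vehicle plus submaximal agonist and 100% = vehicle plus saturating agonist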
NPY Y1 blocker: antagonists of human neuropeptide Y receptor Y1. 1% of 200,000 active. inhibition, % at 3.6 µM. P25929. HEK293-CNG Y1 cells, membrane potential fluorescence; NPY at EC95, then isoproterenol;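 active = inhibition above the campaign mean inhibition of all tested compounds plus 3 SD, cut at about 20% in these data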;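 note: 0% = DMSO wells given NPY plus isoproterenol and 100% = isoproterenol alone without NPY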
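System: HEK293 cells with Y1 receptor plus CNG channel / Probe or stimulus: NPY 25 nM then isoproterenol 1 µM plus Ro 20-1724 25 µM / Compound: one concentration, 3.6 µM, in 0.4% DMSO / Schedule: compound incubation 1 h at room temperature, readout 45 min post-stimulation / Measured by: membrane potential fluorescence / Read-out: % inhibition of NPY effect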
NPY1 antag conf: human NPY-Y1 antagonism, confirmation; shares compounds with NPY Y1 blocker; HEK293-CNG NPY-Y1, membrane potential fluorescence, cAMP; NPY challenge against isoproterenol-raised cAMP; inhibition, % at 3.6 µM; 21% of 1,200 active; in the data active = inhibition above about 20%;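 note: 0% = vehicle with agonist plus stimulus and 100% = stimulus alone without agonist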
NPY2 antag ctr: antagonizes human NPY-Y2, counter-screen to NPY-Y1 antagonists; shares compounds with NPY Y1 blocker; HEK293 NPY-Y2 CNG membrane potential fluorescence, antagonism; cells given NPY, then isoproterenol; inhibition, % at 3.6 µM; 28% of 1,200 active; AID 1255;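 note: 0% = DMSO with agonist challenge and 100% = reference antagonist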
NPY-Y1 pot conf: human NPY-Y1 potentiation or agonism, confirmation; activation, % at 3.6 µM; cell-based NPY-Y1 potentiator/agonist assay; 20% of 280 active; AID 1546; shares compounds with NPY-Y1 PAM-ag; in the data active = activation above about 45%;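 note: cells challenged with NPY at its EC10 plus isoproterenol stimulus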
NPY-Y2 counter: potentiates or activates NPY-Y2, counter-screen for NPY-Y1 hits; shares compounds with NPY-Y1 PAM-ag; HEK293-CNG cells, membrane-potential fluorescence (FLIPR), 1536-well; activation, % at 3.6 µM; 20% of 280 active; in the data active = activation above about 33%
NPY-Y1 ag: human NPY-Y1 agonism as potentiator counter-screen. AID 1697. activation, % at 3.6 µM. HEK293 Y1-CNGC, membrane potential fluorescence, agonist mode. 50% of 280 active. shares compounds with NPY-Y1 PAM-ag;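 active = percent activation above the mean of DMSO-only control wells plus 3 SD of those wells, cut at about 18% in these data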;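 note: cells challenged with isoproterenol plus Ro 20-1724 with no NPY in test wells; Y1 agonism lowers isoproterenol-driven cAMP and reduces probe fluorescence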
NPY-Y2 agonist: human NPY-Y2 agonism as NPY-Y1 counter-screen; shares compounds with NPY-Y1 PAM-ag; activation, % at 3.6 µM; 67% of 280 active; HEK293 Y2-CNGC, membrane potential fluorescence, agonist mode; AID 1698;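 active = activation above the solvent-only control wells' mean plus 3 SD, cut at about 11% in these data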;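 note: 0% = DMSO with isoproterenol and 100% = 40 nM NPY maximal response; agonism lowers cAMP so well fluorescence drops in active wells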
CNGC inh 2: blocks cyclic nucleotide gated channel in NPY-Y1 counter-screen; shares compounds with NPY-Y1 PAM-ag; HEK293-CNG parental, isoproterenol cAMP, membrane potential fluorescence; inhibition, % at 3.6 µM; 42% of 280 active; AID 1704;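 active = inhibition above the mean of stimulated solvent-only control wells plus 3 SD, cut at about 22% in these data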;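 note: 0% = isoproterenol-stimulated DMSO wells and 100% = unstimulated DMSO wells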
NPY-Y2 confirm: human NPY-Y2 potentiation or agonism, confirmation; activation, % at 3.6 µM; 20% of 450 active; shares compounds with NPY2 pot ag; cell-based NPY-Y2 potentiator/agonist assay; AID 1539; in the data active = activation above about 33%
NPY-Y1 counter: counter-screen for NPY-Y2 potentiators or agonists: NPY-Y1 potentiators or agonists; shares compounds with NPY2 pot ag; Y1 HEK293-CNG cells, membrane potential fluorescence; activation, % at 3.6 µM; 20% of 450 active; in the data active = activation above about 45%;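 note: cells stimulated with submaximal NPY then isoproterenol with phosphodiesterase inhibitor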
NPY-Y1 agonist 2: human NPY-Y1 agonism as NPY-Y2 potentiator counter-screen; shares compounds with NPY2 pot ag; HEK293 Y1-CNGC, membrane potential fluorescence; activation, % at 3.6 µM; 37% of 450 active;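 active = activation above the mean of DMSO-only control wells plus 3 SD, cut at about 18% in these data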;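 note: cells stimulated with 1 µM isoproterenol plus the PDE inhibitor Ro 20-1724; 0% = isoproterenol with DMSO and no NPY and 100% = 40 nM NPY; Y1 agonists lower the membrane potential dye signal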
CNGC inhibitor: cyclic nucleotide gated channel inhibition as counter-screen; shares compounds with NPY2 pot ag; HEK293-CNG parental, isoproterenol cAMP, membrane potential fluorescence; inhibition, % at 3.6 µM; 32% of 450 active; AID 1703;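 active = inhibition above the control-well mean plus 3 SD of those wells, cut at about 22% in these data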;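 note: 0% = DMSO with isoproterenol and 100% = DMSO without isoproterenol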
Y2 agonist ctr: counter-screen for NPY-Y2 potentiators: agonists of human NPY-Y2; activation, % at 3.6 µM; 56% of 450 active; shares compounds with NPY2 pot ag; HEK293 Y2/CNGC cells, membrane potential fluorescence, agonist mode;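 active = activation above the mean of solvent-only control wells plus 3 SD, cut at about 10% in these data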;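 note: cells stimulated by isoproterenol with no NPY added so direct agonism is tested; 0% = DMSO with isoproterenol alone and 100% = NPY at EC100 plus isoproterenol; agonism lowers probe fluorescence through less cAMP and CNG channel opening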
Numbers without * were called inactive; ? = inconclusive; . = not tested or not shown; ! = not active in a repeat. Cut-off read from the data, not from the text of the source, unless noted: active = inhibition above about 17%; inactive = the rest.

SMILES | NPY-Y2 antag | NPY-Y1 PAM-ag | Insulin prom inh | Insulin prom up | NPY2 pot ag | NPY Y1 blocker | NPY-Y2 confirm | NPY-Y1 counter | NPY-Y1 agonist 2 | CNGC inhibitor | Y2 agonist ctr | others
CCN(CC)c1ccc(/C=C2/C(=O)NC(=O)N(CC3CCCO3)C2=O)cc1 (stereo not drawn) | -2 | -3 | 42 | . | -2 | -3 | . | . | . | . | .
CN(C)c1ccc(-[n+]2c(-c3ccccc3)cc(-c3ccccc3)cc2-c2ccccc2)cc1 | . | 34 | . | ? | 51* | 50* | 6 | -5 | -13 | -22 | 12* | NPY1 antag conf=35*;NPY2 antag ctr=18*
C=CCn1c(O)c(/C(CC)=N/NC(=S)Nc2ccccc2)c(=O)[nH]c1=O | . | 8 | . | 0.75 | -6 | . | . | . | . | . | .
COc1ccc(O)c2c(=O)c3c(OC)cc4c(c3oc12)C1C=COC1O4 (stereo not drawn) | . | 56* | . | . | 23 | . | . | . | . | . | . | NPY-Y1 pot conf=73*;NPY-Y2 counter=63*;NPY-Y1 ag=69*;NPY-Y2 agonist=64*;CNGC inh 2=67*
O=C1NC(=O)N(CC2CCCO2)C(=O)/C1=C/c1cccs1 (stereo not drawn) | . | 14 | . | 0.41 | 41* | . | 2 | 13 | 3 | 2 | 3
Cc1cccc(N2CCc3c2nc2ccccc2c3N)c1 | -1 | -43 | 64 | -1.4 | 68*! | 1 | 28 | 39 | -18 | 1 | 23*
Cc1cccc(N2C(=O)/C(=C/c3ccc(N4CCN(C)CC4)o3)C(=O)NC2=S)c1C | 1 | 10 | -73 | 2.5 | 11 | -4 | . | . | . | . | .
Cc1nn(Cc2ccccc2)c(Cl)c1C(=O)OCC(=O)Nc1cccc2ccccc12 | 12 | 25 | -128 | -0.08 | 45* | -5 | -19 | -20 | -12 | -14 | -8
Clc1cccc(N2CCNCC2)c1Cl | 4 | 1 | -50 | . | 32* | 8 | 14 | 15 | 9 | 11 | 8
Cc1cc(S(=O)(=O)NCc2ccccc2)ccc1OCC(=O)N1CCN(C)CC1 | 1 | -24 | -40 | . | 13 | 6 | . | . | . | . | .
CCN(CC)CC(O)c1ccc(C2CCCC2)cc1 (stereo not drawn) | 3 | -19 | 31 | 0.02 | -12 | 5 | . | . | . | . | .
COc1ccc(/C=C/C(=O)c2c(O)n(CCC3=CCCCC3)c(=O)[nH]c2=O)cc1OC | . | 7 | . | -0.32 | 8 | . | . | . | . | . | .
Cc1c(C(=O)N2CCC3(CC2)OCCO3)sc2ncnc(N3CCc4ccccc4C3)c12 | . | 6 | 50 | -1.6 | 2 | 2 | . | . | . | . | .
Cc1ccccc1-n1c(O)c(/C=N/N2CCOCC2)c(=O)[nH]c1=S | 1 | -12 | -94 | 1.2 | 15 | 3 | . | . | . | . | .
CC(C)(O)[C@H]1O[C@H]2CC[C@@]3(C)[C@@](O)(CC[C@H]4Cc5c([nH]c6ccccc56)[C@@]43C)C2=CC1=O | . | 43* | 40 | -1.8 | 24 | -14 | . | . | . | . | . | NPY-Y1 pot conf=49*;NPY-Y2 counter=41*;NPY-Y1 ag=53*;NPY-Y2 agonist=43*;CNGC inh 2=44*
O=c1c2ccccc2[nH]c(=S)n1-c1ccc(Br)cc1 | . | 19 | . | -0.49 | 32* | -5 | 5 | 17 | 0 | 11 | -1
O=C1Nc2ccccc2/C1=C/c1nc2ccccc2c(=O)n1-c1ccc(O)cc1 | . | 44 | . | . | 42* | . | 33* | 44 | 29* | 35* | 33*
O=c1[nH]sc2cc(F)ccc12 | . | 14 | -6 | -0.94 | -7 | -4 | . | . | . | . | .
Cc1nonc1OCCNc1ccc([N+](=O)[O-])c2cccnc12 | 1 | 2 | . | -0.62 | -1 | 2 | . | . | . | . | .
CCOC(=O)c1c(-n2c(C)cc(C=C3C(=O)NC(=O)NC3=O)c2C)sc2c1CCCC2 | 2 | 39* | 47 | 0.13 | 10 | -13 | . | . | . | . | . | NPY-Y1 pot conf=93*;NPY-Y2 counter=73*;NPY-Y1 ag=77*;NPY-Y2 agonist=68*;CNGC inh 2=28*
